ChEMBL document CHEMBL1147862, “Studies on synthesis and pharmacological activities of 3,6-disubstituted-1,2,4-triazolo[3,4-b]-1,3,4-thiadiazoles and their dihydro analogues” (2007)

Columns and labels:
Type in all cases: functional
Bacillus subtilis [1] = experiment: Antibacterial activity against Bacillus subtilis at 30 ug/ml by agar plate diffusion technique; conditions: read-out: IZ
Rattus norvegicus [2] = experiment: Antiinflammatory activity in Wistar Albino rat assessed as inhibition of carrageenan-induced paw oedema at 20 mg/kg after 2 hrs relative to control
Summary of the method: (§1)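 Wistar albino rats, 150–200 g, six per group, dosed orally with a 20 mg/kg suspension; control gets 0.1 ml 1% gum acacia. After 30 min, 0.1 ml 1% carrageenan in saline is injected subplantar into the right hind paw. Paw volume is read by plethysmograph at 0–4 h. Inhibition = 100(1 − Vtest/Vcontrol) on mean volume increase.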

Staphylococcus aureus [3] = experiment: Antibacterial activity against Staphylococcus aureus at 20 ug/ml by agar plate diffusion technique; conditions: read-out: IZ
Aspergillus niger [4] = experiment: Antifungal activity against Aspergillus niger at 20 ug/ml by paper disc method; conditions: read-out: IZ
Rattus norvegicus [5] = experiment: Antiinflammatory activity in Wistar Albino rat assessed as inhibition of carrageenan-induced paw oedema at 20 mg/kg after 3 hrs relative to control; summary of the method: as §1
Mus musculus [6] = experiment: Analgesic activity in Swiss mouse assessed as increase in reaction time at 20 mg/kg, po after 90 mins by Eddy's hot plate technique
Summary of the method: (§2)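 Swiss mice of either sex, 25–35 g, placed one at a time on a hot plate held at 55 °C. End point is paw licking or jumping, whichever comes first, with a 15 s cut-off to avoid paw injury. Reaction time is recorded and reported as percent increase in reaction time.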

Aspergillus niger [7] = experiment: Antifungal activity against Aspergillus niger at 10 ug/ml by paper disc method; conditions: read-out: IZ
Rattus norvegicus [8] = experiment: Antiinflammatory activity in Wistar Albino rat assessed as inhibition of carrageenan-induced paw oedema at 20 mg/kg after 1 hr relative to control; summary of the method: as §1
Candida albicans [9] = experiment: Antifungal activity against Candida albicans at 10 ug/ml by paper disc method; conditions: read-out: IZ
Bacillus subtilis [10] = experiment: Antibacterial activity against Bacillus subtilis at 20 ug/ml by agar plate diffusion technique; conditions: read-out: IZ
Escherichia coli [11] = experiment: Antibacterial activity against Escherichia coli at 30 ug/ml by agar plate diffusion technique; conditions: read-out: IZ
Staphylococcus aureus [12] = experiment: Antibacterial activity against Staphylococcus aureus at 30 ug/ml by agar plate diffusion technique; conditions: read-out: IZ
Aspergillus niger [13] = experiment: Antifungal activity against Aspergillus niger at 30 ug/ml by paper disc method; conditions: read-out: IZ
Rattus norvegicus [14] = experiment: Antiinflammatory activity in Wistar Albino rat assessed as inhibition of carrageenan-induced paw oedema at 20 mg/kg after 4 hrs relative to control; summary of the method: as §1
Pseudomonas aeruginosa [15] = experiment: Antibacterial activity against Pseudomonas aeruginosa at 30 ug/ml by agar plate diffusion technique; conditions: read-out: IZ
Candida albicans [16] = experiment: Antifungal activity against Candida albicans at 20 ug/ml by paper disc method; conditions: read-out: IZ
Mus musculus [17] = experiment: Analgesic activity in Swiss mouse assessed as increase in reaction time at 20 mg/kg, po after 30 mins by Eddy's hot plate technique; summary of the method: as §2
Bacillus subtilis [18] = experiment: Antibacterial activity against Bacillus subtilis at 10 ug/ml by agar plate diffusion technique; conditions: read-out: IZ
Escherichia coli [19] = experiment: Antibacterial activity against Escherichia coli at 20 ug/ml by agar plate diffusion technique; conditions: read-out: IZ
Staphylococcus aureus [20] = experiment: Antibacterial activity against Staphylococcus aureus at 10 ug/ml by agar plate diffusion technique; conditions: read-out: IZ
Pseudomonas aeruginosa [21] = experiment: Antibacterial activity against Pseudomonas aeruginosa at 10 ug/ml by agar plate diffusion technique; conditions: read-out: IZ
Escherichia coli [22] = experiment: Antibacterial activity against Escherichia coli at 10 ug/ml by agar plate diffusion technique; conditions: read-out: IZ
Candida albicans [23] = experiment: Antifungal activity against Candida albicans at 30 ug/ml by paper disc method; conditions: read-out: IZ
Mus musculus [24] = experiment: Analgesic activity in Swiss mouse assessed as increase in reaction time at 20 mg/kg, po after 60 mins by Eddy's hot plate technique; summary of the method: as §2
Pseudomonas aeruginosa [25] = experiment: Antibacterial activity against Pseudomonas aeruginosa at 20 ug/ml by agar plate diffusion technique; conditions: read-out: IZ

| SMILES | zone of inhibition at 30 µg/mL (Bacillus subtilis [1]) [mm] | inhibition in vivo at 20 mg/kg (Rattus norvegicus [2]) [%] | zone of inhibition at 20 µg/mL (Staphylococcus aureus [3]) [mm] | zone of inhibition at 20 µg/mL (Aspergillus niger [4]) [mm] | inhibition in vivo at 20 mg/kg (Rattus norvegicus [5]) [%] | Activity (Mus musculus [6]) [%] | zone of inhibition at 10 µg/mL (Aspergillus niger [7]) [mm] | inhibition in vivo at 20 mg/kg (Rattus norvegicus [8]) [%] | zone of inhibition at 10 µg/mL (Candida albicans [9]) [mm] | zone of inhibition at 20 µg/mL (Bacillus subtilis [10]) [mm] | zone of inhibition at 30 µg/mL (Escherichia coli [11]) [mm] | zone of inhibition at 30 µg/mL (Staphylococcus aureus [12]) [mm] | zone of inhibition at 30 µg/mL (Aspergillus niger [13]) [mm] | inhibition in vivo at 20 mg/kg (Rattus norvegicus [14]) [%] | zone of inhibition at 30 µg/mL (Pseudomonas aeruginosa [15]) [mm] | zone of inhibition at 20 µg/mL (Candida albicans [16]) [mm] | Activity (Mus musculus [17]) [%] | zone of inhibition at 10 µg/mL (Bacillus subtilis [18]) [mm] | zone of inhibition at 20 µg/mL (Escherichia coli [19]) [mm] | zone of inhibition at 10 µg/mL (Staphylococcus aureus [20]) [mm] | also measured |
| --- | --- | --- | --- | --- | --- | --- | --- | --- | --- | --- | --- | --- | --- | --- | --- | --- | --- | --- | --- | --- | --- |
| Cc1occc1-c1nnc2sc(-c3ccnc4ccccc34)nn12 | 19.8 | 17.1 | 14.1 | 12 | 20.3 | 19.24 | 6.14 | 12.5 | 5.78 | 14.1 | 19.4 | 19.1 | 19.6 | 23.4 | 19.1 | 11 | 5.62 | 8.14 | 15.3 | 8.16 | zone of inhibition at 10 µg/mL (Pseudomonas aeruginosa [21]): 8.17 mm; zone of inhibition at 10 µg/mL (Escherichia coli [22]): 8.74 mm; zone of inhibition at 30 µg/mL (Candida albicans [23]): 19.2 mm; Activity (Mus musculus [24]): 10.24%; zone of inhibition at 20 µg/mL (Pseudomonas aeruginosa [25]): 14.2 mm |
| COc1ccc(Cc2nnc3sc(-c4cc(O)nc(O)c4)nn23)cc1OC | 13.9 | 12.9 | 8.93 | 7.84 | 17.1 | 23.45 | 4.16 | 10.5 | 3.82 | 8.12 | 13.3 | 13.9 | 11.9 | 20.8 | 13.1 | 6.82 | 5.71 | 4.58 | 8.1 | 4.61 | zone of inhibition at 10 µg/mL (Pseudomonas aeruginosa [21]): 4.63 mm; zone of inhibition at 10 µg/mL (Escherichia coli [22]): 4.26 mm; zone of inhibition at 30 µg/mL (Candida albicans [23]): 13.9 mm; Activity (Mus musculus [24]): 14.1%; zone of inhibition at 20 µg/mL (Pseudomonas aeruginosa [25]): 8.9 mm |
| COc1ccc(Cl)c(-c2nnc3sc(-c4ccnc(Cl)c4)nn23)c1 | 18.6 | 20.1 | 13.7 | 11.8 | 23.5 | 23 | 6.64 | 14.4 | 7.14 | 13.8 | 19.2 | 18.6 | 18.4 | 27.2 | 19.1 | 13.7 | 7.14 | 7.12 | 12.2 | 6.98 | zone of inhibition at 10 µg/mL (Pseudomonas aeruginosa [21]): 7.02 mm; zone of inhibition at 10 µg/mL (Escherichia coli [22]): 6.39 mm; zone of inhibition at 30 µg/mL (Candida albicans [23]): 19.3 mm; Activity (Mus musculus [24]): 17.45%; zone of inhibition at 20 µg/mL (Pseudomonas aeruginosa [25]): 12.5 mm |
| COc1ccc(Cl)c(-c2nnc3sc(-c4cc(O)nc(O)c4)nn23)c1 | 13.8 | 14.2 | 8.82 | 8.06 | 21 | 26.14 | 4.82 | 8.35 | 4.14 | 8.38 | 13.2 | 13.7 | 13.6 | 23.4 | 13.3 | 7.15 | 5.68 | 4.7 | 8 | 4.57 | zone of inhibition at 10 µg/mL (Pseudomonas aeruginosa [21]): 4.84 mm; zone of inhibition at 10 µg/mL (Escherichia coli [22]): 4.18 mm; zone of inhibition at 30 µg/mL (Candida albicans [23]): 15 mm; Activity (Mus musculus [24]): 15.18%; zone of inhibition at 20 µg/mL (Pseudomonas aeruginosa [25]): 9.06 mm |
| Cc1occc1-c1nnc2sc(-c3cc(O)nc(O)c3)nn12 | 14.8 | 11.4 | 10.8 | 8.48 | 16.5 | 19.35 | 5.14 | 6.25 | 5.34 | 10.4 | 14.1 | 14.5 | 14.8 | 21.7 | 14.2 | 10 | 4.35 | 6.02 | 8.79 | 6.07 | zone of inhibition at 10 µg/mL (Pseudomonas aeruginosa [21]): 5.95 mm; zone of inhibition at 10 µg/mL (Escherichia coli [22]): 5.38 mm; zone of inhibition at 30 µg/mL (Candida albicans [23]): 17.3 mm; Activity (Mus musculus [24]): 11.45%; zone of inhibition at 20 µg/mL (Pseudomonas aeruginosa [25]): 9.81 mm |
| COc1ccc(Cc2nnc3sc(-c4ccnc(Cl)c4)nn23)cc1OC | 18.9 | 13.2 | 13.6 | 13 | 22.5 | 23.89 | 7.23 | 11.2 | 6.82 | 13.9 | 19.7 | 18.1 | 18.4 | 24.2 | 19.4 | 12.9 | 6.24 | 7.19 | 12.8 | 7.05 | zone of inhibition at 10 µg/mL (Pseudomonas aeruginosa [21]): 6.93 mm; zone of inhibition at 10 µg/mL (Escherichia coli [22]): 6.72 mm; zone of inhibition at 30 µg/mL (Candida albicans [23]): 19.4 mm; Activity (Mus musculus [24]): 12.55%; zone of inhibition at 20 µg/mL (Pseudomonas aeruginosa [25]): 12.2 mm |
